Screening results deposited in PubChem BioAssay by Broad Institute.
Compounds with a hit are over-represented: about 2.4% of the library has one in this group of screens.
LGR2 antag: inhibitors of bursicon-induced LGR2 CRE-luciferase signal, primary screen, cell-based, HEK293, CRE-luciferase reporter, bursicon stimulation; Drosophila bursicon receptor LGR2 (rickets); 0.35% of 380,000 active; bursicon-stimulated, 4 h; inhibition, % at 9.99 µM;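 active means drop in luminescence signal, shown as inhibition above about 50% in the replicate tests, limit read from the data, passing the limit was not always enough; inconclusive means probably only some replicates passing the limit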;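 further: agonist challenge used bursicon conditioned medium at about half maximal strength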
EWS-Fli block: EWS/Fli-driven NR0B1 reporter inhibitors, primary screen, A673 cells, NR0B1 luciferase, luminescence, MLPCN library. viability-normalised. inhibition, % at 12.6 µM. 0.67% of 350,000 active;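 active means mean inhibition of at least 50% after viability correction, with every replicate also passing that limit; inconclusive means mean reaches 50% but only one of two replicates passes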;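 further: firefly luciferase signal divided by Alamar Blue viability fluorescence both relative to DMSO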
E-selectin induc: E-selectin induction in HUVECs, primary screen, imaging, HUVEC, immunofluorescence imaging, single point. 0.37% of 260,000 active. P16581. activation, % at 7.58 µM. normalized: neutral wells 0, TNF-alpha wells 100. AID 686992, 2013;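 active means mean E-selectin-positive cell signal at least 10% of the positive control, reached in at least 60% of replicates, without over 20% cell loss; inconclusive means no rule given, readout overlaps actives, possibly toxicity-flagged; inactive means the rest, including those meeting only one limit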
Target sequence (P16581 whole entry, looked up): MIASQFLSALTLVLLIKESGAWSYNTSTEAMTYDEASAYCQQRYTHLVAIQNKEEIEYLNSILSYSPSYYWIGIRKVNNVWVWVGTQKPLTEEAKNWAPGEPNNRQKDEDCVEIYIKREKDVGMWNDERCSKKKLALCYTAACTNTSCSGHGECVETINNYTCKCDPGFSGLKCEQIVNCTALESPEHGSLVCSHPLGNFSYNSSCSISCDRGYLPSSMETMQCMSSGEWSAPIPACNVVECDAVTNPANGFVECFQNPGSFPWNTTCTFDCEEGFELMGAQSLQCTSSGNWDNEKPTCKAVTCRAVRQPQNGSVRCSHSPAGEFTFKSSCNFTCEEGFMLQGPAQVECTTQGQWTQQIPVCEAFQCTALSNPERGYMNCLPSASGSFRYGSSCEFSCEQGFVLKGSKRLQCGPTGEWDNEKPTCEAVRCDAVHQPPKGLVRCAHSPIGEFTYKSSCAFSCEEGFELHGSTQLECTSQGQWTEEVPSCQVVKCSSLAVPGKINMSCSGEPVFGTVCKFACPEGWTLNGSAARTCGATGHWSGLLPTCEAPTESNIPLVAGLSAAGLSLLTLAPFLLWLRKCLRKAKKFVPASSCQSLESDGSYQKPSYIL
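assay system = HUVEC, human umbilical vein endothelial cells | input = 3,000 HUVEC seeded per well | medium = EGM-2 growth medium on 0.1% gelatin-coated wells | dosing = one compound dose added by pin transfer | signal = immunofluorescence imaging | read-out basis = % PE-positive cells | control set = TNF-alpha, DMSO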
Ecoli rRNA inh: reduced GFP signal of wild-type E. coli, primary screen, bacterial rRNA inhibitor project, GFP/RFP fluorescence, OD600, single point; GFP signal change (wild-type ribosome), % (test concentration not listed); 1.6% of 350,000 active; E. coli WT GFP vs humanized-ribosome RFP mutants, 24 h; active compounds read low; DMSO median 0, no signal -100; AID 720706, 2013;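 active means significant combined selectivity score with lowered wild-type GFP, culture density cut under 30%, mutant RFP and density less affected; inactive means any of these conditions unmet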
* = called active by the depositor; ? = inconclusive; nt = not tested or not shown.

SMILES	LGR2 antag	EWS-Fli block	E-selectin induc	Ecoli rRNA inh
Clc1ccccc1N1CCN(Cc2ccc(Br)o2)CC1	nt	-10	0	-35*
CCCC(=O)N1CC2(C1)CN(C(=O)Cc1ccccn1)[C@@H](CO)c1[nH]c3cc(OC)ccc3c12	-5	-4	0	2
O=C(Nc1cc(F)ccc1F)N1CCCCN2[C@@H](CO)[C@H](c3ccc(-c4cccnc4)cc3)[C@@H]2C1	-8	4	0	-24*
Cc1cc(N2C(=O)C(O)=C(C(=O)c3ccc(C)o3)C2c2cccc(Cl)c2)no1 (stereo unspecified)	nt	4	0	-14
C=CCNc1oc(COc2ccc(C)cc2)nc1C#N	-15	-21	nt	5
O=C(C[C@@H]1CC[C@H](NS(=O)(=O)c2ccccc2)[C@H](CO)O1)N1CCC(Cc2ccccc2)CC1	11	-7	0	-7
Cc1ccc(C(=O)NC2CCCCCCC2)c(Cl)c1	80*	56*	0	-6
Cc1ccc(C)c(N=Nc2ccc(O)c3ncccc23)c1	52*	nt	nt	nt
CCCNC(=O)N1CC2(C1)CN(C(=O)CC)[C@@H](CO)c1c2c2ccc(OC)cc2n1C	-12	-18	0	4
Nc1nc(-c2ccc(F)cc2)cs1	-3	-12	0	-20
N#CC1=C(N)Oc2cc(N)ccc2C1c1ccsc1 (stereo unspecified)	0	nt	nt	nt
O=S(=O)(c1ccccc1)N1CCCCN2[C@H](CO)[C@H](c3ccc(C#Cc4cccnc4)cc3)[C@@H]2C1	25	1	0	-8
CNC(=S)Nc1cc(S(=O)(=O)Nc2cc(Cl)ccc2Cl)ccc1N1CCCC1	6	6	1	-27*
Cc1ccc(-c2nnc(Cc3ccc(Cl)cc3)o2)cc1	-69	-94	0	-1
CCOC(=O)N1CCN(c2c(NCc3ccc(F)cc3)c(=O)c2=O)CC1	-12	57*	nt	-6
COc1ccc2c3c([nH]c2c1)[C@@H](CO)N(S(C)(=O)=O)CC31CCN(C(=O)c2ccncc2)CC1	-4	4	0	-1
C[C@H]1CN([C@@H](C)CO)C(=O)c2cc(NC(=O)C3CCCCC3)ccc2O[C@@H]1CN(C)Cc1ccc(Cl)c(Cl)c1	-10	11	0	-2
CCc1nnc(NC(=O)C2COc3ccccc3O2)s1 (stereo unspecified)	-4	nt	nt	nt
C[C@@H]1CN([C@H](C)CO)S(=O)(=O)c2ccc(-c3ccccc3F)cc2O[C@H]1CN(C)Cc1ccncc1	-14	60*	0	-49
COc1cccc(-c2ccc([C@H]3[C@@H](CO)N4C(=O)CN(C(=O)C5CCOCC5)C[C@H]34)cc2)c1	15	-1	0	2
COc1cc2ccccc2cc1C(=O)NC1CCC(C)CC1 (stereo unspecified)	-72	-80	0	0
O=C(Nc1ccc(F)cc1)N1CCc2ccccc2C1	-75	-115	0	-14
CC(C)Cc1nnc(NC(=O)C2CCN(C(=O)c3ccc(Cl)cc3)CC2)s1	6	1	nt	7
Cc1ccc(S(=O)(=O)N2[C@@H](c3ccc(F)cc3)C(C(=O)O)=CC[C@H]2c2cccc(C)c2)cc1	12	4	0	-25*
C#CC(=O)N(c1cccc(OC)c1)C(C(=O)NC1CCCC1)c1cccs1 (stereo unspecified)	104*	44	nt	-13
SMILES	LGR2 antag	EWS-Fli block	E-selectin induc	Ecoli rRNA inh
C[C@H]1CCC/C=C/[C@@H]2C[C@H](O)C[C@H]2[C@H](O)[C@H](S(=O)c2ccc(O)cc2)CC(=O)O1 (stereo partly specified)	nt	66*	1	-17
N/C(=N\OC(=O)c1ccc([N+](=O)[O-])cc1Cl)c1ccccn1	95*	72*	nt	3
Nc1ccc(Nc2nc(-c3ccncc3)cs2)cc1	-30	-40	nt	-17*
CN1C/C(=C\c2ccc(N3CCOCC3)cc2)C(=O)/C(=C/c2ccc(N3CCOCC3)cc2)C1	6	nt	nt	nt
C[C@H]1CN([C@@H](C)CO)C(=O)c2cc(NC(=O)CCN3CCOCC3)ccc2O[C@@H]1CN(C)Cc1ccncc1	18	nt	362*	-1
Cc1ccc(N=Nc2cc(C)ccc2N)cc1	68*	43	nt	-53*
O=C(NN=Cc1c(O)ccc2ccccc12)C1CC1	16	30	0	-17*
CC(C)N(Cc1nc(-c2ccccc2)no1)C(=O)c1ccc2c(c1)OCO2	-9	1	nt	-29*
CCOc1ccc(N/C=C/C(=O)c2ccccc2)c([N+](=O)[O-])c1	91*	60*	0	0
OC[C@H]1O[C@@H](n2cnc3c(NC4CCCC4)ncnc32)[C@H](O)[C@@H]1O	nt	-12	0	nt
COc1cccc(CCC(=O)N2CCC(n3nccc3NC(=O)CC(C)C)CC2)c1	-15	nt	39*	0
CO[C@H]1CN(C)C(=O)c2ccc(NC(C)=O)cc2OC[C@H](C)N(C(=O)C2CCC2)C[C@H]1C	4	-2	0	1
CC1=C(C(=O)OCc2ccccc2)C(c2ccc(Br)cc2)NC(=O)N1CCCCCC(=O)O (stereo unspecified)	-86	-90	0	-26*
COc1ccc(Cn2c(-c3ccc(Br)cc3)c[n+]3ccccc23)cc1	-83	-27	nt	-30*
CS(=O)(=O)N1[C@@H](C#N)[C@@H](c2ccc(C#CC3CCCC3)cc2)[C@@H]1CO	-3	-7	1	-47
C[C@H](CO)N1C[C@H](C)[C@@H](CN(C)S(=O)(=O)c2ccccc2)Oc2ccc(NS(=O)(=O)c3ccc(F)cc3)cc2CC1=O	-5	46	0	-5
O=C(NCc1ccc(-c2nc3ccccc3s2)cc1)c1ccco1	-40	-17	0	-20*
CC(=O)c1ccccc1-c1csc2ncnc(Sc3nnnn3C)c12	14	8	0	-11
Cc1nc2ccc(NC(=S)NC3CCCCC3)cc2nc1C	-112	-76	1	-28*
CC1=CC2=NC(=O)CC(C)(C(=O)N(CC(=O)NC3CCCC3)Cc3ccccc3)N2C=C1 (stereo unspecified)	32	0	41*	2
Cc1noc(NS(=O)(=O)c2ccc(N/C=C\C(=O)c3cccc4ccccc34)cc2)c1C	1	-5	nt	-21*
Cc1ccc(S(=O)(=O)N2[C@@H](c3ccc(F)cc3)C(C(=O)O)=CC[C@H]2c2ccc3c(c2)OCO3)cc1	-3	-8	0	-18
CCN(CC)C(=O)COc1ccc2c(-c3ccc(OC)cc3)cc(=O)oc2c1	6	0	nt	-22*
COc1ccc2c3c([nH]c2c1)[C@H](CO)N(C(=O)c1ccncc1)CC31CCN(C)CC1	nt	nt	nt	2
CCCCNC(=O)CSc1nc2ccccc2n1S(=O)(=O)c1ccc(Br)cc1	4	nt	nt	nt
SMILES	LGR2 antag	EWS-Fli block	E-selectin induc	Ecoli rRNA inh
c1ccc2c(CSc3ncnc4nc[nH]c34)cccc2c1	4	6	0	-31*
COc1cc(CNCCCN2CCOCC2)cc(Br)c1OCc1ccc(Cl)cc1	99*	17	nt	-58
COc1cc(C(=O)NC(=S)NNC(=O)c2ccc3c(c2)OCO3)cc(OC)c1OC	11	21	0	-23*
CCOC(=O)N1CCC(N(CCOC)C(=S)Nc2cccc(SC)c2)CC1	-6	0	0	-23*
COc1ccc(CNc2nc(=S)[nH]c3cc(OC)c(OC)cc23)cc1	-23	13	0	6
CC(C)NC(=O)Nc1ccc2c(c1)C(=O)N([C@H](C)CO)C[C@@H](C)[C@@H](CN(C)C(=O)Nc1ccc(C(F)(F)F)cc1)OCCCC[C@@H](C)O2	-12	28	0	2
